Source: ChEMBL document CHEMBL2407075, “Sulphonamido-quinoxalines: search for anticancer agent” (Eur J Med Chem, 2013)

Assays:
Assay type in all cases: functional
MDA-MB-231 [1] = experiment: Growth inhibition of human MDA-MB-231 cells assessed as cell growth at 10^-4 M after 48 hrs by sulforhodamine B assay; conditions: MDA-MB-231, 48 h, read-out: Activity
SN12C = experiment: Growth inhibition of human SN12C cells assessed as cell growth at 10^-4 M after 48 hrs by sulforhodamine B assay; conditions: read-out: Activity
SW-620 = experiment: Growth inhibition of human SW620 cells assessed as cell growth at 10^-4 M after 48 hrs by sulforhodamine B assay; conditions: SW-620, 48 h, read-out: Activity
MOLT-4 = experiment: Growth inhibition of human MOLT4 cells assessed as cell growth at 10^-4 M after 48 hrs by sulforhodamine B assay; conditions: MOLT-4, 48 h, read-out: Activity
T47D = experiment: Growth inhibition of human T47D cells assessed as cell growth at 10^-5 M after 48 hrs by sulforhodamine B assay; conditions: read-out: Activity
OVCAR-5 = experiment: Growth inhibition of human OVCAR5 cells assessed as cell growth at 10^-5 M after 48 hrs by sulforhodamine B assay; conditions: OVCAR-5, 48 h, read-out: Activity
SK-MEL-28 = experiment: Growth inhibition of human SK-MEL-28 cells assessed as cell growth at 10^-5 M after 48 hrs by sulforhodamine B assay; conditions: SK-MEL-28, 48 h, read-out: Activity
M14 [2] = experiment: Growth inhibition of human M14 cells assessed as cell growth at 10^-5 M after 48 hrs by sulforhodamine B assay; conditions: M14, 48 h, read-out: Activity
LOX IMVI = experiment: Growth inhibition of human LOXIMVI cells assessed as cell growth at 10^-5 M after 48 hrs by sulforhodamine B assay; conditions: read-out: Activity
[3] = Growth inhibition of human HCC2998 cells assessed as cell growth at 10^-5 M after 48 hrs by sulforhodamine B assay; conditions: HCC 2998, 48 h, read-out: Activity
In short: (§1)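 Five-dose screen at NCI. Cells in RPMI 1640 with 5% FBS and 2 mM L-glutamine, seeded at 5000–40,000 cells/well and grown 24 h at 37 °C, 5% CO2 before dosing, with time-zero plates TCA-fixed. Drug diluted from DMSO stock to 0.01, 0.1, 1, 10 and 100 µM final, 48 h. Cells fixed with cold TCA (10% final), stained with 0.4% SRB and read at 515 nm. Percent growth from Tz, control and test absorbances; GI50, TGI and LC50 from dose-response curves.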

SK-OV-3 = experiment: Growth inhibition of human SKOV3 cells assessed as cell growth at 10^-6 M after 48 hrs by sulforhodamine B assay; conditions: SK-OV-3, 48 h, read-out: Activity
NCI-H522 = experiment: Growth inhibition of human NCI-H522 cells assessed as cell growth at 10^-6 M after 48 hrs by sulforhodamine B assay; conditions: NCI-H522, 48 h, read-out: Activity
NCI-H23 = experiment: Growth inhibition of human NCI-H23 cells assessed as cell growth at 10^-6 M after 48 hrs by sulforhodamine B assay; conditions: NCI-H23, 48 h, read-out: Activity
TK-10 = experiment: Growth inhibition of human TK10 cells assessed as cell growth at 10^-7 M after 48 hrs by sulforhodamine B assay; conditions: TK-10, 48 h, read-out: Activity
786-0 = experiment: Growth inhibition of human 786-0 cells assessed as cell growth at 10^-7 M after 48 hrs by sulforhodamine B assay; conditions: 786-0, 48 h, read-out: Activity
In short: (§2)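 Five-dose NCI-60 run (0.01, 0.1, 1, 10 and 100 µM, as 10-fold dilutions from a DMSO stock made at 400× the top final level). Cells were grown in RPMI 1640 with 5% FBS and 2 mM glutamine and plated for 24 h. They were then exposed for 48 h at 37 °C and 5% CO2. TCA fixation was followed by SRB staining with A515 read-out. Percent growth was taken relative to time-zero and control plates.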

M14 [4] = experiment: Growth inhibition of human M14 cells assessed as cell growth at 10^-7 M after 48 hrs by sulforhodamine B assay; conditions: M14, 48 h, read-out: Activity
[5] = Growth inhibition of human HCC2998 cells assessed as cell growth at 10^-7 M after 48 hrs by sulforhodamine B assay; conditions: HCC 2998, 48 h, read-out: Activity; in short: as §1
[6] = Growth inhibition of human EKVX cells assessed as cell growth at 10^-7 M after 48 hrs by sulforhodamine B assay; conditions: read-out: Activity; in short: as §1
MDA-MB-231 [7] = experiment: Growth inhibition of human MDA-MB-231 cells assessed as cell growth at 10^-8 M after 48 hrs by sulforhodamine B assay; conditions: MDA-MB-231, 48 h, read-out: Activity
CAKI-1 = experiment: Growth inhibition of human CAKI-1 cells assessed as cell growth at 10^-8 M after 48 hrs by sulforhodamine B assay; conditions: CAKI-1, 48 h, read-out: Activity; in short: as §2
A498 = experiment: Growth inhibition of human A498 cells assessed as cell growth at 10^-8 M after 48 hrs by sulforhodamine B assay; conditions: A498, 48 h, read-out: Activity; in short: as §2
OVCAR-4 = experiment: Growth inhibition of human OVCAR4 cells assessed as cell growth at 10^-8 M after 48 hrs by sulforhodamine B assay; conditions: OVCAR-4, 48 h, read-out: Activity
SK-MEL-5 = experiment: Growth inhibition of human SK-MEL-5 cells assessed as cell growth at 10^-8 M after 48 hrs by sulforhodamine B assay; conditions: SK-MEL-5, 48 h, read-out: Activity
SK-MEL-2 = experiment: Growth inhibition of human SK-MEL-2 cells assessed as cell growth at 10^-8 M after 48 hrs by sulforhodamine B assay; conditions: SK-MEL-2, 48 h, read-out: Activity
HCT-116 = experiment: Growth inhibition of human HCT116 cells assessed as cell growth at 10^-8 M after 48 hrs by sulforhodamine B assay; conditions: HCT-116, 48 h, read-out: Activity; in short: as §1
HL-60(TB) = experiment: Growth inhibition of human HL-60(TB) cells assessed as cell growth at 10^-8 M after 48 hrs by sulforhodamine B assay; conditions: HL-60, 48 h, read-out: Activity
In short: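 HL-60(TB) suspension cells were treated 48 h at 37 °C within the five-dose series (0.01–100 µM), fixed with 16% final TCA and SRB-stained, read at 515 nm. Percentage growth at each concentration = (Ti−Tz)/(C−Tz)×100, or (Ti−Tz)/Tz×100 when Ti<Tz, with time-zero (Tz) and untreated control (C) plates.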

ACHN = experiment: Growth inhibition of human ACHN cells after 48 hrs by sulforhodamine B assay; conditions: for CC50: read-out: LC50 (the source's name)
In short: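 Adherent cells in RPMI 1640 with 5% FBS and 2 mM L-glutamine were plated at 5000–40,000 cells/well and grown 24 h. Five concentrations (0.01–100 µM, DMSO stock) were added for 48 h at 37 °C. Cells were fixed with cold TCA (10% final) and stained with SRB, read at 515 nm. GI50 came from log concentration–growth curves against time-zero and control plates.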

HOP-62 = experiment: Growth inhibition of human HOP62 cells after 48 hrs by sulforhodamine B assay; conditions: HOP-62, 48 h; for CC50: read-out: LC50 (the source's name); in short: as §1

`O=S(=O)(Nc1ccc(Cl)cc1)c1ccc2nc(-c3ccccc3)c(-c3ccccc3)nc2c1` showed a growth at 100 µM (MDA-MB-231 [1]) of 54%, a growth at 100 µM (SN12C) of 78% and a growth at 100 µM (SW-620) of 70%. It also gave a growth at 100 µM (MOLT-4) of 68%, a growth at 10 µM (T47D) of -20% and a growth at 10 µM (OVCAR-5) of 6%. The growth at 10 µM (SK-MEL-28) was 21%, the growth at 10 µM (M14 [2]) was -27% and the growth at 10 µM (LOX IMVI) was 3%. It also gave a growth at 10 µM [3] of 2%, a growth at 1 µM (SK-OV-3) of 105% and a growth at 1 µM (NCI-H522) of 88%. It also gave a growth at 1 µM (NCI-H23) of 85%, a growth at 0.1 µM (TK-10) of 99% and a growth at 0.1 µM (786-0) of 88%. It also gave a growth at 0.1 µM (M14 [4]) of 85%, a growth at 0.1 µM [5] of 99% and a growth at 0.1 µM [6] of 100%. It also gave a growth at 0.01 µM (MDA-MB-231 [7]) of 99%, a growth at 0.01 µM (CAKI-1) of 87% and a growth at 0.01 µM (A498) of 75%. The growth at 0.01 µM (OVCAR-4) was 85%, the growth at 0.01 µM (SK-MEL-5) was 95% and the growth at 0.01 µM (SK-MEL-2) was 93%. The growth at 0.01 µM (HCT-116) was 96%, the growth at 0.01 µM (HL-60(TB)) was 97% and the TGI (ACHN) was over 100 µM. The CC50 (ACHN) was over 100 µM, the GI50 (HOP-62) was 3.95 µM and the TGI (HOP-62) was over 100 µM. The CC50 (HOP-62) was over 100 µM.
`O=S(=O)(Nc1ccccn1)c1ccc2nc(-c3ccccc3)c(-c3ccccc3)nc2c1` gave a growth at 100 µM (MDA-MB-231 [1]) of 41%, a growth at 100 µM (SN12C) of 64% and a growth at 100 µM (SW-620) of 59%. The growth at 100 µM (MOLT-4) was 48%, the growth at 10 µM (T47D) was -22% and the growth at 10 µM (OVCAR-5) was 8%. For the same compound, the growth at 10 µM (SK-MEL-28) was 19%, the growth at 10 µM (M14 [2]) was -42% and the growth at 10 µM (LOX IMVI) was -93%. For the same compound, the growth at 10 µM [3] was -14%, the growth at 1 µM (SK-OV-3) was 98% and the growth at 1 µM (NCI-H522) was 74%. It also gave a growth at 1 µM (NCI-H23) of 79%, a growth at 0.1 µM (TK-10) of 99% and a growth at 0.1 µM (786-0) of 92%. The growth at 0.1 µM (M14 [4]) was 89%, the growth at 0.1 µM [5] was 100% and the growth at 0.1 µM [6] was 99%. It also gave a growth at 0.01 µM (MDA-MB-231 [7]) of 110%, a growth at 0.01 µM (CAKI-1) of 91% and a growth at 0.01 µM (A498) of 88%. The growth at 0.01 µM (OVCAR-4) was 100%, the growth at 0.01 µM (SK-MEL-5) was 95% and the growth at 0.01 µM (SK-MEL-2) was 99%. It also gave a growth at 0.01 µM (HCT-116) of 97%, a growth at 0.01 µM (HL-60(TB)) of 98% and a TGI (ACHN) of over 100 µM. For the same compound, the CC50 (ACHN) was over 100 µM, the GI50 (HOP-62) was 4.54 µM and the TGI (HOP-62) was over 100 µM. The CC50 (HOP-62) was over 100 µM.
